25 compounds from PubChem BioAssay AID493091 (Sanford-Burnham Center for Chemical Genomics, 2011) can be followed below.

The structures appear in SMILES notation. Out of some 340,000 compounds screened, about 3,000 (0.88%) were called active. The sample holds actives, similar compounds and a random draw of the others, so the mix is not that of the screen. A number with no mark means an inactive call.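 The calls were made as follows: active = inhibition above about 50% at 20 µM (limit read from the data); inactive = the rest.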

One may read the inhibition as the drop in the measured response relative to a control, in per cent.

Carboxy-terminal domain RNA polymerase II polypeptide A small phosphatase 1 (Homo sapiens), sequence (Q9GZU7 76-261 limits assumed): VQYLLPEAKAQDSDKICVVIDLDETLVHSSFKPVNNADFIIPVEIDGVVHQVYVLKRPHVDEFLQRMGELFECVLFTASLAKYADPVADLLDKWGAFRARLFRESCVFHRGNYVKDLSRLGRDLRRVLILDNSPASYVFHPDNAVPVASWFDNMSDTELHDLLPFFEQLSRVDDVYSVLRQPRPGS

For this assay, the target named is Carboxy-terminal domain RNA polymerase II polypeptide A small phosphatase 1 (Homo sapiens) (UniProt Q9GZU7). The assay is described as follows: Scp-1 phosphatase inhibitors, primary screen, biochemical, colorimetric, uHTS (AID 493091).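 Also: plate controls were DMSO wells with enzyme for no effect and wells lacking enzyme for full effect.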 Particulars: Recombinant Scp1, phosphopeptide, malachite green phosphate absorbance; at 20 µM; stronger effect = higher value. In short, it runs like this:
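Incubation: 45 min enzyme reaction at room temperature / System: truncated SCP-1 phosphatase (76-261aa) / Reagent: Phospho 17-mer peptide substrate / Buffer or medium: Acidic Tris acetate buffer with magnesium and detergent / Signal: absorbance at 630 nm / Doses: one concentration, 20 µM, with 1.0% DMSO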
In the case of `O=C(O)CCn1cc(C=C2C(=O)NC(=S)NC2=O)c(-c2cccc(Br)c2)n1`, the inhibition was 69.2% (active).

For `COc1ccccc1N=Nc1c(O)[nH]c(=S)[nH]c1=O`, the inhibition is 9.19%.

Take `CC(=O)Nc1ccc(C(=O)C(Cc2ccccc2)N(C)C)cc1` (stereo not given): the inhibition is -12.1%.

Regarding `COc1cccc(N2C(=O)NC(=O)/C(=C\c3ccc([N+](=O)[O-])s3)C2=O)c1`, the inhibition was 17.3%.

With `CSc1ccc(C(=O)C2CCCN(Cc3ccn[nH]3)C2)cc1` (stereo not given), the inhibition is -7.2%.

Regarding `O=c1[nH]c(=O)n(CCc2ccccc2)c(O)c1/C=N/N1CCOCC1`, the inhibition is -5.04%.

As to `CCN(CC)C(=O)Oc1ccc(NC(=O)N2CCOCC2)cc1`, the inhibition is -3.55%.

As to `CN1CCN(Cc2ccc(OC(F)(F)F)cc2)CC1`, the inhibition was 22.4%.

Consider `COc1ccc(N2C(=O)/C(=C/c3ccco3)C(=O)NC2=S)cc1`, for which the inhibition was 92.7% (active).

`Cc1ccc(C)c(NC2=NCCCS2)c1`: the inhibition is -6%.

Regarding `COc1ccccc1N=C1SCCCN1C`, the inhibition is 95.3% (active).

Regarding `COc1ccc2c(c1)NP(=S)(c1ccccc1)N2` (stereo not given), the inhibition is 0.52%.

Consider `CC(=O)N(C1=NCCCS1)c1ccccc1F`, for which the inhibition is -8.48%.

For the compound `CN(C)C(=O)Oc1ccc2c(c1)O/C(=C\c1ccccc1)C2=O`, the inhibition is -15.9%.

As for `O=c1[nH]c(=O)n(CCc2ccc(F)cc2)c(O)c1/C=N/N1CCCCC1`, the inhibition was 51% (active).

On to `CCN(CC)CCOC(=O)c1cc2cc(COC)ccc2o1`, for which the inhibition was 70.7% (active).

`O=C(NCC(c1cccnc1)N1CCN(c2ccccc2)CC1)Oc1ccccc1` (stereo not given): the inhibition is -0.44%.

Regarding `O=C1NC(=O)N(Cc2ccco2)C(=O)/C1=C\c1ccc(-c2ccc(F)cc2)o1`, the inhibition was 5.05%.

As to `Nc1ccc(Cc2ccc(N)c(Cl)c2)cc1Cl`, the inhibition was -6.26%.

In the case of `Cc1ccc(C2CN(C)CC2C(=O)c2ccc(F)cc2)cc1` (stereo not given), the inhibition is 2.83%.

As to `O=c1[nH]c(=O)n(-c2ccc(F)cc2)c(O)c1C=NCCN1CCCCC1`, the inhibition was -0.8%.

Regarding `CC1CNCCN1c1ccc(Cl)cc1` (stereo not given), the inhibition was 2.17%.

Take `O=C(Cc1ccc(Cl)cc1)NCCN1CCN(C(=O)Cc2ccc(Cl)cc2)CC1`: the inhibition was -8.32%.

Take `Cc1ccc(S(=O)(=O)N(C)c2ccc(C(=O)NCC3(N(C)C)CCCCC3)cc2)cc1`: the inhibition is -2.43%.

With `COC(=O)C1=C(c2cc3ccccc3s2)C[C@@H]2CC[C@H]1N2C(=O)NCc1cccc2ccccc12`, the inhibition is -7.13%.
